# SENP6 inh: SENP6 protease inhibitors, primary screen, biochemical, luminescence, uHTS | Sentrin-specific protease 6 (Homo sapiens), Q9GZR1 | Recombinant SENP6 catalytic domain, aminoluciferin luminescence | inhibition, % at 10 µM | 330,000 tested, 1.8% active;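 active = inhibition above about 50% at the single tested dose, limit read from the data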;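 also: plate controls were DMSO wells with enzyme for no effect and DMSO wells lacking enzyme for full effect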
# SENP8 block-1: human SENP8 protease inhibitors, primary screen, biochemical, fluorescence, Nedd8 protein substrate, uHTS | 360,000 tested, 0.64% active | recombinant SENP8 | inhibition, % at 20 µM; in the data active = inhibition mostly above about 40%, no sharp cut-off; inactive = mostly below about 27%
# SENP8 block-2: SENP8 protease inhibitors, primary screen, biochemical, luminescence; Sentrin-specific protease 8 (Homo sapiens), Q96LD8; purified SENP8, Z-RLRGG-aminoluciferin cleavage; inhibition, % at 10 µM; 330,000 tested, 1.2% active; in the data active = inhibition above about 50%
# NRP1-CendR mod: modulators of CendR peptide binding to NRP-1, primary screen, biochemical, fluorescence polarization, uHTS; Neuropilin-1 (Homo sapiens), O14786; FAM-RPARPAR peptide binding to NRP-1; inhibition, % at 25 µM; 360,000 tested, 0.85% active; AID 602438, 2012;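 active = inhibition or corrected inhibition above about 18%, plus a signal ratio from 0.5 to 1.5, limit read from the data, passing the limit was not always enough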
# SENP1 inh: human SENP1 catalytic domain inhibitors, primary screen, biochemical, FRET, uHTS. Sentrin-specific protease 1 (Homo sapiens), Q9P0U3. recombinant SENP1 catalytic domain, CyPet-SUMO1-YPet FRET cleavage. inhibition, % at 10 µM. 360,000 tested, 0.21% active;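 active = inhibition at least 30% at 10 µM, raw YFP signal under a set limit, fluorescence ratio 0.5 to 1.5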;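 also: 0% = enzyme with DMSO and 100% = no enzyme wells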
# Target sequence (Q9P0U3 419-644 limits assumed): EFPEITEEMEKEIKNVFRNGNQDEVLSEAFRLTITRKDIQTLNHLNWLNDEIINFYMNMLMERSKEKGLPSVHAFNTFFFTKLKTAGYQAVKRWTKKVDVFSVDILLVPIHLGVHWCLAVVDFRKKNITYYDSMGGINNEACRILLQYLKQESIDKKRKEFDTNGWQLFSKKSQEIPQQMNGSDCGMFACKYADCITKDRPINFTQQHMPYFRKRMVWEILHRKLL
#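 Assay system – human recombinant His6-tagged SENP1 catalytic domain enzyme · Input – SENP1 enzyme, 20 pM final · Buffer or medium – Tris pH 8 buffer plus EDTA, NaCl, BME, BSA, NP40, catalase · Schedule – 50 min reaction at room temperature · Technique – FRET read of cyan and yellow fluorescence · Control set – no-enzyme wells low, DMSO-plus-enzyme wells high control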
# SENP7 block: SENP7 protease inhibitors, primary screen, biochemical, luminescence, uHTS; Sentrin-specific protease 7 (Homo sapiens), Q9BQF6; recombinant SENP7, Z-RLRGG-aminoluciferin luminescence, 40 min; inhibition, % at 5 µM; 330,000 tested, 1.5% active;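 active = inhibition above about 50% at the single test dose, limit read from the data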;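 also: plate controls were DMSO with enzyme for no effect and no enzyme buffer wells for full effect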
# Target sequence (Q9BQF6 706-1050 limits assumed): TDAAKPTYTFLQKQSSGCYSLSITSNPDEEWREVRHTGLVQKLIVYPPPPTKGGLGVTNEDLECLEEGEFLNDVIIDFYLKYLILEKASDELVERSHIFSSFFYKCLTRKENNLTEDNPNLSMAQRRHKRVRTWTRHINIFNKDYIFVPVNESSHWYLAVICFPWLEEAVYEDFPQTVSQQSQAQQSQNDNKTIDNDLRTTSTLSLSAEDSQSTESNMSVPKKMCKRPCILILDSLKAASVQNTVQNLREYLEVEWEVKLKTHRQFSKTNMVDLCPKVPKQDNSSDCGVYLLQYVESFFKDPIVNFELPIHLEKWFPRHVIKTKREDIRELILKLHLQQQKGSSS
# SENP8 inh conf: human SENP8 protease inhibitors, confirmation, biochemical, Nedd8 protein substrate, single concentration. shares compounds with SENP8 block-1. purified SENP8, Nedd8-AMC/pro-Nedd8 cleavage fluorescence, 30 min. inhibition, % at 25 µM. 1,400 tested, 15% active; in the data active = inhibition mostly above about 39%, no sharp cut-off; inactive = mostly below about 34%
# The depositor's hits bear a star; . = not tested or not shown. Only some compounds are listed: those with a hit (about 3.3% of all), similar ones and a draw of the others.
SMILES,SENP6 inh,SENP8 block-1,SENP8 block-2,NRP1-CendR mod,SENP1 inh,SENP7 block,SENP8 inh conf
CCCn1nnnc1NCc1cccc(OC)c1OC,-11.9,6.4,-4.9,14.8,1.9,-10.6,.
CCc1nnc(NS(=O)(=O)c2ccc(Nc3ccc([N+](=O)[O-])c4nonc34)cc2)s1,22.1,45.2*,-1.9,-98.7,27.6,1.6,29.9
CC1CCN(C(=O)CCc2nnc(-c3ccccc3)o2)CC1,13.5,16.2,-0.7,8.3,0.6,0.1,.
CCc1ccc2c(c1)c1nnc(NN)nc1n2C,12.7,64.5*,6.2,8.6,-1.2,-5.9,-3.6
COCCNC(=O)C1CCCN(C(=O)c2sccc2C)CC1 (configuration not stated),.,19.4,.,-5.6,-1.9,.,.
CCOC(=O)[C@]12CCC=C1N(Cc1ccc(Cl)cc1Cl)C(=O)[C@H](CC(=O)NCc1cccs1)C2,.,17.8,.,13.6,2.2,.,.
COc1cc(CC(=O)OCC(=O)Nc2cc([N+](=O)[O-])ccc2Cl)cc(OC)c1OC,-5.8,40.1*,-0.9,10.4,-1.2,7.9,8.0
O=C(/C=C/NNC(=O)c1ccc(Cl)cc1)c1ccccc1,-1.2,39.0*,-8.9,-2.0,0.5,-7.9,31.7
COC(=O)c1ccc(Cn2nnc3ccccc32)cc1,-6.2,5.7,-5.9,1.0,1.5,-5.9,.
CCCC(=O)Nc1nc2nc(-c3ccccc3)cc(-c3ccccc3)n2n1,1.6,-270.9,1.7,-5.2,0.7,1.5,.
COc1cc(NC(=O)C2CCCCN2)ccc1OCC(C)C (configuration not stated),-15.7,27.2*,-7.1,3.7,-0.5,-6.2,5.3
C[N+]1(C)CCC(=C2c3ccccc3CC(=O)c3sccc32)CC1,35.9,75.1*,2.9,6.7,-3.2,14.2,55.9*
NC(=O)CC(NC(=O)c1ccccc1)c1ccc(NC2CCCC2)c([N+](=O)[O-])c1 (configuration not stated),2.5,40.7*,4.2,-48.4,5.9,3.3,24.5
Cc1nc2ccccc2n1/N=C/c1ccc([N+](=O)[O-])o1,19.0,41.9*,14.3,7.6,1.9,2.3,47.2*
COc1ccc(CCNC(=O)C2CCN(S(=O)(=O)c3cnc[nH]3)CC2)cc1OC,-2.3,40.1*,5.9,-2.4,3.3,0.3,18.4
COc1ccc(-c2c(C(F)(F)F)[nH]n3c(=O)cc(-c4ccccc4)nc23)cc1,-5.7,-419.3,-6.4,-12.2,-52.4,7.7,.
Cc1cccc(NC(=O)CNC(=O)c2cccc(-n3cccc3)c2)c1C,-30.7,-2.8,-5.9,-24.0,0.2,8.9,.
O=C(O)CC1c2ccccc2CCN1S(=O)(=O)c1cccs1 (configuration not stated),-15.6,43.0*,-3.1,-3.4,1.6,-6.0,-8.8
O=C(CSc1ccc(Br)cc1)Nc1ccccc1Oc1ccccc1,-18.9,50.3*,-4.4,10.6,2.6,0.2,14.3
COC/C=C/C1=CC2=CC(=O)C(C)(OC(=O)c3cnc4ccccc4n3)C(=O)C2=CN1CCCCO (configuration not stated),31.1,55.5*,8.5,14.6,-17.4,15.1,45.8*
Cc1cccc(C)c1NC(=O)C1(C)CN(S(C)(=O)=O)CC(=O)N1CCCN1CCOCC1 (configuration not stated),.,32.8,.,-3.4,-3.8,.,.
CN1C[C@@H]2[C@@H]3C(=O)N(C)C(=O)[C@@H]3[C@](C)(C1=O)N2C(=O)c1ccc(C(C)(C)C)cc1,.,15.9,.,5.2,1.2,.,.
Cc1[nH]n(C(N)=S)c(=O)c1N=Nc1ccc2ccccc2c1,.,6.2,.,-13.6,6.6,.,.
CCN1CCN(c2ccc(NC(=O)c3ccc([N+](=O)[O-])o3)cc2Cl)CC1,.,52.5*,.,2.0,-0.7,.,19.6
COC(=O)CCCC1=CC2=CC(=O)C(C)(OC(=O)c3cccs3)C(=O)C2=CN1CCN1CCOCC1 (configuration not stated),18.7,50.9*,7.1,9.5,-72.5,6.5,55.4*
SMILES,SENP6 inh,SENP8 block-1,SENP8 block-2,NRP1-CendR mod,SENP1 inh,SENP7 block,SENP8 inh conf
CCOC(=O)[C@]12CCCC=C1N(CCC1=CCCCC1)C(=O)[C@H](CC(=O)NCCCN1CCCC1=O)C2,.,41.6*,.,-0.8,0.3,.,8.9
O=C(CCc1ccccc1)NC(=S)Nc1cccc(C(=O)O)c1,-9.4,7.4,-2.1,-3.9,1.4,9.9,.
CN(Cc1nc2ccccc2c(=O)[nH]1)C(=O)c1cccc(S(=O)(=O)N2CCc3ccccc32)c1,0.3,2.0,-3.6,6.8,-4.4,15.7,.
CC(C)=CCc1c2c(c3occ(-c4ccc(O)cc4)c(=O)c3c1O)C=CC(C)(C)O2,10.5,43.0*,-6.0,11.6,-0.7,-14.6,26.4
C/C(=C\C(=O)c1ccccc1)Nc1ccc(O)cc1,9.3,84.2*,-5.4,1.1,1.8,17.4,16.1
CCOc1cc(C(=S)N2CCOCC2)ccc1OS(=O)(=O)c1ccc(C)cc1,-4.6,17.8,-4.9,3.4,-0.1,4.1,.
CN(C)c1cc(Nc2cccc(O)c2)c([N+](=O)[O-])c2nonc12,-2.0,45.0*,3.5,-11.5,-16.7,-3.8,36.4
CC(C)N=c1scc(-c2cccs2)n1/N=C/c1ccc(O)c(O)c1O,3.5,29.5,8.6,-3.3,12.9,4.1,.
O=C(N/N=C/C=C/c1ccccc1)c1ccccn1,-12.4,-18.9,-4.4,7.9,3.5,-3.5,.
O=C(CCCn1c(=O)oc2ccccc21)N1CCc2ccccc2C1,-2.8,48.3*,-7.5,11.2,-0.5,-0.5,78.4*
Clc1ccc(COn2c(-c3ccc(Cl)cc3)nc3ccccc32)cc1,18.4,-0.3,4.1,7.9,2.0,-5.2,.
CC1(C)CC(=O)c2c(O)cc(OCC(=O)Nc3ccc(S(N)(=O)=O)cc3)cc2O1,-13.8,57.2*,9.7,-10.2,-0.8,-0.6,12.6
CCCC(=O)N1CCN(c2ccc(NC(=O)c3ccc(N4CCCC4)c([N+](=O)[O-])c3)cc2Cl)CC1,-7.9,44.8*,6.5,-4.0,1.6,8.5,18.2
CCOC(=O)c1cc(-c2ccc(C)o2)n[nH]1,-39.0,14.9,1.9,-15.3,-3.2,7.0,.
CCc1ccc2c(c1)c1nnc(NN)nc1n2CC,6.9,72.3*,6.4,-3.4,3.7,0.0,11.1
CC1(CO)CCCC1NCCNC1CCCC1(C)CO (configuration not stated),.,12.1,.,-2.2,-2.5,.,.

# Screening data (PubChem BioAssay)
